Experiment [1] has as its target C-C chemokine receptor type 5 (Homo sapiens, UniProt P51681). In words: Inhibitory effect on Chemokine binding to C-C chemokine receptor type 5 using [125I]RANTES. The method, boiled down:
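CHO/CCR5 cells (5 × 10⁴ cells/100 μL) cultured 24 h at 37 °C, then medium replaced with Ham's F-12 binding buffer containing 20 mM Hepes and 0.5% BSA, pH 7.2. Binding with [125I]RANTES (2000 Ci/mmol) plus graded compound concentrations, room temperature, 40 min. Free ligand removed by washing with cold PBS; cell-bound radioactivity counted. IC50 = 50% inhibition of binding; means of duplicate separate experiments (one compound triplicate).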

The target of experiment [2] is C-C chemokine receptor type 2 (Homo sapiens, UniProt P41597). In words: Inhibitory effect on the binding of [125I]- MCP-1 to C-C chemokine receptor type 2-expressing CHO cells. The experiment is classed as cell-based. The method, boiled down: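 CCR2b-expressing CHO cells (5 × 10⁴ cells/100 μL) cultured 24 h at 37 °C. Medium replaced with binding buffer: Ham's F-12, 20 mM Hepes, 0.5% BSA, pH 7.2. [125I]MCP-1 binding run at room temperature for 40 min with graded test-compound concentrations. Free ligand washed off with cold PBS; cell-associated radioactivity counted by scintillation.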
C-C chemokine receptor type 2, sequence (P41597 whole entry): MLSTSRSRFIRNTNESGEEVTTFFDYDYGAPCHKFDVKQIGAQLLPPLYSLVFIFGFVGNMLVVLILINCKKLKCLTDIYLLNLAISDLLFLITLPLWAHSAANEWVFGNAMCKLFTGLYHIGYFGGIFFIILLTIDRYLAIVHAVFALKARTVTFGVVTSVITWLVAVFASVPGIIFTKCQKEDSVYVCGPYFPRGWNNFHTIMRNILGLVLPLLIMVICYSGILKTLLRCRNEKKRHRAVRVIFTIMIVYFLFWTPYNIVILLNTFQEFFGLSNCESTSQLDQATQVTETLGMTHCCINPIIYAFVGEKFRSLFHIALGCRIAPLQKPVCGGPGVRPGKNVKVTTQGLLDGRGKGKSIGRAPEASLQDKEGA

The target in experiment [3] is T1, C-C chemokine receptor type 1 (Homo sapiens, UniProt P32246).
T1 sequence (P32246 whole entry): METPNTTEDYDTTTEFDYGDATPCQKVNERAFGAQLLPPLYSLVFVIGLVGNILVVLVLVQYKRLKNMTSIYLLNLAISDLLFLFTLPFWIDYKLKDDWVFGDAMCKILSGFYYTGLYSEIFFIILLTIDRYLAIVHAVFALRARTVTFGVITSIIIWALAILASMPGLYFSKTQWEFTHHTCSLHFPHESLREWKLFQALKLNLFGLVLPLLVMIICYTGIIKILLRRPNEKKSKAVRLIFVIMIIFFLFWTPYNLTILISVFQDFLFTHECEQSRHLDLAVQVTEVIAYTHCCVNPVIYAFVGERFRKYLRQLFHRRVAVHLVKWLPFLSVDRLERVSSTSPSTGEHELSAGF
The experiment in a line: Inhibitory effect on the binding of [125I]RANTES to C-C chemokine receptor type 1-expressing CHO cells. It counts as cell-based. The method, boiled down: (§1)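 Whole-cell radioligand binding on CHO cells expressing CCR1 ([125I]RANTES), CCR3 ([125I]eotaxin) or CCR4 ([125I]TARC). Cells were seeded and cultured 24 h at 37 °C. Binding ran in Ham's F-12 with 20 mM Hepes and 0.5% BSA, pH 7.2, at room temperature for 40 min with graded compound. After a cold-PBS wash, cell-bound radioactivity was counted. Means ± SEM of ≥3 separate experiments.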

Experiment [4] in a line: Inhibitory effects on HIV-1 (Ba-L) replication was evaluated in MAGI-CCR5 cells. It counts as functional, cell-based. As to conditions: Homo sapiens.
Experiment [5] has as its system Human immunodeficiency virus 1. The experiment in a line: Inhibitory effects on HIV-1 (Ba-L) replication was evaluated in PBMCs. It counts as functional, organism-based.
The target in experiment [6] is T2, C-C chemokine receptor type 3 (Homo sapiens, UniProt P51677).
T2 sequence (P51677 whole entry): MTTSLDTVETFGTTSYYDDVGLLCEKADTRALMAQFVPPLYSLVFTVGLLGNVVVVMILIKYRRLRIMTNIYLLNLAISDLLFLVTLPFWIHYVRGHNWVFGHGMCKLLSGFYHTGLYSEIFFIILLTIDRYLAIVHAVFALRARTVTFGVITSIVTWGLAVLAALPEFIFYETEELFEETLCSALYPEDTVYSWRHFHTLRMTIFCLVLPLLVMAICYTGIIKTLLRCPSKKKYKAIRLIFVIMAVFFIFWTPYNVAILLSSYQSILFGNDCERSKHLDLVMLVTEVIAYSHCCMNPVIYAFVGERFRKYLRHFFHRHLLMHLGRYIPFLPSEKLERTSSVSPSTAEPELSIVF
In words: Inhibitory effect on the binding of [125I]- eotaxin to C-C chemokine receptor type 3- expressing CHO cells. It counts as cell-based. An outline of the steps: as §1

The target of experiment [7] is T3, C-C chemokine receptor type 4 (Homo sapiens, UniProt P51679).
T3 sequence (P51679 whole entry): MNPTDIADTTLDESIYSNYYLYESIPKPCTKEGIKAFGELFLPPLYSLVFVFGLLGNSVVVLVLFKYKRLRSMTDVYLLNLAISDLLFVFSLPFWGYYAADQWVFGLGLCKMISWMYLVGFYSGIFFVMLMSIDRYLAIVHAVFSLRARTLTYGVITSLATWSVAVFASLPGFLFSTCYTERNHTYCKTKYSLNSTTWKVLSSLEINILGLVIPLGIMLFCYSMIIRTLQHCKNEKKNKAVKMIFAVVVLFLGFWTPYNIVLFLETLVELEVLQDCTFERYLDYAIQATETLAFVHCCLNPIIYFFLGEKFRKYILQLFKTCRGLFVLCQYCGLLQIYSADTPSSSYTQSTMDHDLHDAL
The experiment in a line: Inhibitory effect on the binding of [125I]TARC to C-C chemokine receptor type 4-expressing CHO cells. It counts as cell-based. An outline of the steps:
as §1

This is an account of results in ChEMBL document CHEMBL1133188, “Discovery of novel, potent, and selective small-molecule CCR5 antagonists as anti-HIV-1 agents: synthesis and biological evaluation of anilide derivatives with a quaternary ammonium moiety” (J Med Chem, 2000).

C-C chemokine receptor type 5, sequence (P51681 whole entry): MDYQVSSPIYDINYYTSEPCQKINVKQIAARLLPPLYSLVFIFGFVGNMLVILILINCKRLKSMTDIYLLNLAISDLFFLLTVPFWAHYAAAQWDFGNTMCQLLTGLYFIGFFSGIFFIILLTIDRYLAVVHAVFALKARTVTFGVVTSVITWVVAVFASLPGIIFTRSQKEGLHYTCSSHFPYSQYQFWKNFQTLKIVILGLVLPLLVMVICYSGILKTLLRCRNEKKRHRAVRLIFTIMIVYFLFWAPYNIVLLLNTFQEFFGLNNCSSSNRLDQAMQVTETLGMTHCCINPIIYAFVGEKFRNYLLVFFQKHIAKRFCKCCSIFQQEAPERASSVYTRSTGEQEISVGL

With `C[N+](C)(Cc1ccc(NC(=O)C2=Cc3cc(-c4ccc(C(F)(F)F)cc4)ccc3OCC2)cc1)C1CCOCC1`, the IC50 in experiment [1] came to 1.5 nM.
The same measure, in the same setting: as for `Cc1ccc(-c2cccc(/C=C/C(=O)Nc3ccc(C[N+]4(C)CCCCC4)cc3)c2)cc1`, the figure is 570 nM; as for `CCC(CC)[N+](C)(C)Cc1ccc(NC(=O)C2=Cc3cc(-c4ccc(C)cc4)ccc3OCC2)cc1`, 3.3 nM.
Still for that read-out and setting: for `Cc1ccc(-c2ccc3c(c2)C=C(C(=O)Nc2ccc(C[N+]4(C)CCCCC4)cc2)CCO3)cc1` the value was 43 nM; for `Cc1ccc(-c2ccc3c(c2)C=C(C(=O)Nc2ccc(C[N+](C)(C)C4CCOCC4)cc2)CCC3)cc1` [listing 1 of 2 here], 1.8 nM; for `C[N+]1(Cc2ccc(NC(=O)C3=Cc4cc(-c5ccccc5)ccc4CC3)cc2)CCCC1`, 430 nM.
Still for that read-out and setting: as for `Cc1cccc[n+]1Cc1ccc(NC(=O)C2=Cc3cc(-c4ccccc4)ccc3CC2)cc1`, the figure is 3200 nM; as for `Cc1ccc(-c2ccc3c(c2)C=C(C(=O)Nc2ccc(C[N+]4(C)CCCCC4)cc2)CC3)cc1`, 240 nM; as for `C[N+]1(Cc2ccc(NC(=O)C3=Cc4cc(-c5ccccc5)ccc4CC3)cc2)CCOCC1`, 1200 nM.
Take `Cc1ccc(-c2ccc3c(c2)C=C(C(=O)Nc2ccc(C[N+]4(C)CCCCC4)cc2)CO3)cc1`: the concentration for half-maximal inhibition (IC50) in experiment [1] stood at 660 nM.
Still for that read-out and setting: as for `Cc1ccc(-c2ccc3c(c2)C=C(C(=O)Nc2ccc(C[N+](C)(C)C4CCOCC4)cc2)CCO3)cc1`, the figure is 1.4 nM; as for `C[N+](C)(Cc1ccc(NC(=O)C2=Cc3cc(-c4ccc(N5CCCC5)cc4)ccc3CCC2)cc1)C1CCOCC1`, 3.8 nM; as for `Cc1ccc(-c2ccc3c(c2)C=C(C(=O)Nc2ccc(CC[N+]4(C)CCCCC4)cc2)CCO3)cc1`, 110 nM.
On the same count and under the same terms, for `C[N+]1(Cc2ccc(NC(=O)C3=Cc4cc(-c5ccccc5)ccc4CC3)cc2)CCCCCC1` the value was 380 nM.
On the same count and under the same terms, as for `Cc1ccc(-c2ccc3c(c2)C=C(C(=O)Nc2ccc(C[N+](C)(C)C4CCSCC4)cc2)CCO3)cc1`, the figure is 3.1 nM; as for `Cc1ccc(-c2ccc3c(c2)C=C(C(=O)Nc2ccc(C[N+]4(C)CCCCC4)cc2)CCC3)cc1`, 25 nM; as for `CCOc1ccc(-c2ccc3c(c2)C=C(C(=O)Nc2ccc(C[N+](C)(C)C4CCOCC4)cc2)CCO3)cc1`, 1.8 nM.
In turn, `CCCC[P+](CCCC)(CCCC)Cc1ccc(NC(=O)/C=C/c2cccc(-c3ccc(C)cc3)c2)cc1` displayed an IC50 in experiment [1] of 620 nM.
Same read-out and setting: as for `Cc1ccc(-c2ccc3c(c2)C=C(C(=O)Nc2ccc(C[N+](C)(C)C4CCC(=O)CC4)cc2)CCO3)cc1`, the figure is 4.5 nM; as for `CC[N+](CC)(CC)Cc1ccc(NC(=O)C2=Cc3cc(-c4ccccc4)ccc3CC2)cc1`, 840 nM.
Still for that read-out and setting: as for `C[N+]1(Cc2ccc(NC(=O)C3=Cc4cc(-c5ccccc5)ccc4CC3)cc2)CCCCC1`, the figure is 390 nM.
With `Cc1ccc(-c2ccc3c(c2)C=C(C(=O)Nc2ccc(C[N+](C)(C)C4CCOCC4)cc2)CCC3)cc1` [listing 2 of 2 here], the IC50 in experiment [2] is 27 nM; in experiment [3] it was above 10 µM; in experiment [6] it was above 10 µM; in experiment [1] it was 1.4 nM; in experiment [7], above 10 µM. Besides, the EC50 amounted to 1.2 nM in experiment [4] and 3.7 nM in experiment [5].
In experiment [1], `C[N+](C)(Cc1ccc(NC(=O)C2=Cc3cc(-c4ccc(N5CCCCC5)cc4)ccc3CCC2)cc1)C1CCOCC1` gave a half-maximal inhibitory concentration (IC50) of 2.2 nM. That is a single-digit nanomolar value.
Still for that read-out and setting: for `Cc1ccc(-c2ccc3c(c2)C=C(C(=O)Nc2ccc(C[N+](C)(C)CCCO)cc2)CCO3)cc1` the value was 6.8 nM; for `C[N+]1(CCc2ccc(NC(=O)C3=Cc4cc(-c5ccccc5)ccc4CC3)cc2)CCCCC1`, 1100 nM.

In general, IC50 refers to the concentration that inhibits the measured activity by half. By EC50 is commonly meant the concentration that produces a half-maximal response. A higher EC50 goes with a less potent agent.
